Assay results taken from ChEMBL document CHEMBL4706601, “The endocannabinoid system dual-target ligand N-cycloheptyl-1,2-dihydro-5-bromo-1-(4-fluorobenzyl)-6-methyl-2-oxo-pyridine-3-carboxamide improves disease severity in a mouse model of multiple sclerosis” (Eur J Med Chem, 2020).
The source made the active and inactive calls. No cut-off for these calls is given here.

Legend:
Mus musculus [1] = assay: (§1) Antiinflammatory activity in MOG (35 to 55 residues)/pertussis toxin-induced experimental autoimmune encephalomyelitis C57BL/6J mouse model assessed as improvement in late stage disease severity at 10 mg/kg, ip dosed once daily for 20 days starting from day 10 to 16 post immunization and measured at day 10 to 19 post treatment; format: functional, organism-based; details: time 10-19 day
Summary of the method: (§2)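 Active EAE in mice: 200 µg MOG35-55 in CFA (4 mg/ml M. tuberculosis) s.c. at hips and tail root, plus pertussis toxin 300 ng i.p. after immunization and 48 h later. Daily i.p. dosing (DMSO vehicle) for 20 days from each mouse's onset (day 10–16); onset = day 1. Daily clinical score; multiple t-tests with Holm-Sidak.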

[2] = target: Cannabinoid receptor 2 (Mus musculus) (UniProt P47936); assay: Agonist activity at CB2R in LPS induced mouse BV2 cells assessed as increase in IL-10 secretion at 10 uM preincubated for 30 mins followed by LPS stimulation for 4 hrs by ELISA; format: cell-based; details: BV-2, filed as agonist, time 270.0 min
Summary of the method: (§3)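 BV-2 murine microglia grown in high-glucose DMEM with 10% FBS. Treatments in FBS-free medium: test agonist 10 μM for 30 min, then LPS 5 μg/ml for 4 h; SR144528 10 μM given 15 min before agonist. DMSO ≤0.1% final. Medium spun 10 min at 1000×g; IL-1β, IL-6, IL-10 quantified by ELISA; three independent experiments in duplicate.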

Cannabinoid receptor 1 = Cannabinoid receptor 1 (Homo sapiens, UniProt P21554); assay: Agonist activity at human CB1R expressed in CHO cell membranes after 90 mins by [35S]GTPgammaS assay; format: functional, Membrane
Summary of the method: (§4)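 In-house CHO membranes expressing hCB1 or hCB2 (10 µg) in 50 mM Tris-HCl, 3 mM MgCl2, 0.2 mM EDTA, 100 mM NaCl, 0.5% fatty-acid-free BSA, pH 7.4, with 10 μM GDP and 0.1 nM [35S]GTPγS. Incubated 90 min at 30 °C; antagonist pre-incubated 30 min. Nonspecific binding with 10 μM GTPγS; bound label by filtration and counting; ≥3 experiments in triplicate.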

Mus musculus [3] = assay: as §1, with “reduction” for “improvement”, “clinical scores” for “late stage disease severity”, “from” for “at day”, “19 days” for “19”; format: functional; details: time 10-19 day; summary of the method: as §2
[4] = target: Cannabinoid receptor 2 (Mus musculus) (UniProt P47936); assay: Agonist activity at CB2R in LPS induced mouse BV2 cells assessed as IL-1beta secretion at 10 uM preincubated for 30 mins followed by LPS stimulation for 4 hrs by ELISA (reference value: 734.3 +/-35.1%); format: cell-based; details: BV-2, filed as agonist, time 270.0 min; summary of the method: as §3
Mus musculus [5] = assay: as §1, with “improvement in early stage disease” for “improvement in late stage disease”, “at day 2 to 4” for “at day 10 to 19”, “2 to 4 post treatment” for “10 to 19 post treatment”; format: functional, organism-based; details: time 2-4 day; summary of the method: as §2
[6] = target: Cannabinoid receptor 1 (Rattus norvegicus) (UniProt P20272); assay: Agonist activity at CB1R in Sprague-Dawley rat hippocampal synaptosomes assessed as inhibition of 4-AP evoked glutamate release at 10 uM preincubated for 8 mins followed by 4-AP addition in presence of 1 to 3 uM CB1R antagonist, SR141716A by HPLC analysis; format: subcellular; details: Hippocampus
Summary of the method: (§5)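 Rat (male Sprague Dawley, 200-250 g) hippocampal synaptosomes from Percoll gradient, superfused at 37 °C (0.5 ml/min); 4-AP 600 μM for 2 min. Compounds and antagonists (SR141716A, SR144528, 1 μM) added 8 min before 4-AP and kept during it; basal effects tested by 2-min exposure alone. Endogenous glutamate by HPLC as pmol/mg protein; overflow = stimulated minus basal in control chambers; n = 3–9, triplicate.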

[7] = target: Cannabinoid receptor 1 (Rattus norvegicus) (UniProt P20272); assay: Agonist activity at CB1R in Sprague-Dawley rat hippocampal synaptosomes assessed as inhibition of 4-AP evoked glutamate release at 1 uM preincubated for 8 mins followed by 4-AP addition by HPLC analysis; format: subcellular; details: Hippocampus; summary of the method: as §5
Mus musculus [8] = assay: In vivo agonist activity at CB1R in C57BL/6J mouse assessed as functional CB1R level in brain at 10 mg/kg, ip after 20 days by [35S]GTPgammaS assay; format: organism-based; details: time 20.0 day
Summary of the method: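 After 20 days of EAE treatment, half-brain membranes (20 µg) pre-incubated 30 min at 37 °C with adenosine deaminase 0.5 units/mL, 30 μM GDP, 0.2 nM [35S]GTPγS at pH 7.4. Stimulated by CP55,940 1 μM, SR141716A 1 μM, both, or vehicle for 1 h at 30 °C; nonspecific with 10 μM GTPγS; expressed as % of vehicle control.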

Cannabinoid receptor 2 [9] = target: T1, Cannabinoid receptor 2 (Homo sapiens, UniProt P34972); assay: Agonist activity at human CB2R expressed in CHO cell membranes after 90 mins by [35S]GTPgammaS assay; format: functional, Membrane; summary of the method: as §4
Mus musculus [10] = assay: as §1, with “reduction” for “improvement”, “clinical scores” for “late stage disease severity”, “from 2” for “at day 10”, “4 days” for “19”; format: functional; details: time 2-4 day; summary of the method: as §2
[11] = target: Cannabinoid receptor 1 (Rattus norvegicus) (UniProt P20272); assay: Agonist activity at CB1R in Sprague-Dawley rat hippocampal synaptosomes assessed as inhibition of 4-AP evoked glutamate release at 10 uM preincubated for 8 mins followed by 4-AP addition by HPLC analysis; format: subcellular; details: Hippocampus, filed as agonist; summary of the method: as §5
Cannabinoid receptor 2 [12] = target: T1, Cannabinoid receptor 2; assay: (§6) Competitive antagonist activity at human CB2R expressed in CHO cell membranes assessed as N-cycloheptyl-1,2-dihydro-5-bromo-1-(4-fluoro benzyl)-6-methyl-2-oxo-pyridine-3-carboxamide Emax at 300 nM preincubated with compound for 30 mins followed by GTPgammaS addition and measured after 90 mins by [35S]GTPgammaS assay (reference value: 210%); format: functional; details: Membrane, filed as antagonist, time 120.0 min
Summary of the method: (§7)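 hCB2 CHO membranes in GTPγS buffer (10 μM GDP, 0.1 nM [35S]GTPγS, pH 7.4) pre-incubated 30 min with antagonist at 300 nM or 1 µM, then agonist or inverse agonist concentration series, 90 min at 30 °C. EC50 and Emax reported with 95% CI; Schild analysis; controls CP55,940 100 nM and AM630 1 μM; ≥3 experiments in triplicate.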

Cannabinoid receptor 2 [13] = target: T1, Cannabinoid receptor 2; assay: as §6, with “1000” for “300”; format: functional; details: Membrane, filed as antagonist, time 120.0 min; summary of the method: as §7
Homo sapiens = species on record: Homo sapiens; assay: Selectivity index, ratio of Ki for human CB1R expressed in CHO cell membranes to Ki for human CB2R expressed in CHO cell membranes; format: cell-based
Cannabinoid receptor 2 [14] = target: T1, Cannabinoid receptor 2; assay: Antagonist activity at human CB2R expressed in CHO cell membranes preincubated for 30 mins followed by GTPgammaS addition and measured after 90 mins by [35S]GTPgammaS assay; format: functional, Membrane; summary of the method: as §4
Cannabinoid receptor 2 [15] = target: T1, Cannabinoid receptor 2; assay: (§8) Competitive antagonist activity at human CB2R expressed in CHO cell membranes assessed as rightward shift of N-cycloheptyl-1,2-dihydro-5-bromo-1-(4-fluoro benzyl)-6-methyl-2-oxo-pyridine-3-carboxamide-induced GTPgammaS binding by measuring fold change in N-cycloheptyl-1,2-dihydro-5-bromo-1-(4-fluoro benzyl)-6-methyl-2-oxo-pyridine-3-carboxamide EC50 at 300 nM preincubated with compound for 30 mins followed by GTPgammaS addition and measured after 90 mins by [35S]GTPgammaS assay; format: functional; details: Membrane, time 120.0 min; summary of the method: as §7
Cannabinoid receptor 2 [16] = target: T1, Cannabinoid receptor 2; assay: as §8, with “100” for “300”; format: functional; details: Membrane, time 120.0 min

T1 sequence (P34972 whole entry): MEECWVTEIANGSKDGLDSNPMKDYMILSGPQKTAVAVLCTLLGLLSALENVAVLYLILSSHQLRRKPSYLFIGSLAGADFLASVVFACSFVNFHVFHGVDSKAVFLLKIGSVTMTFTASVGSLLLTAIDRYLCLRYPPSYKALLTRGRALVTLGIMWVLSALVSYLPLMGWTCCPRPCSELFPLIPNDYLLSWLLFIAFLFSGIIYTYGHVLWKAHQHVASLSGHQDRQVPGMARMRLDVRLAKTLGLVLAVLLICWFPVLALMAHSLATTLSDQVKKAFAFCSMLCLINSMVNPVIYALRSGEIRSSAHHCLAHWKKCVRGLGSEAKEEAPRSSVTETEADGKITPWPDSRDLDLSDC
Chain of Cannabinoid receptor 1 (Rattus norvegicus) (P20272 whole entry, the tested form may be a part): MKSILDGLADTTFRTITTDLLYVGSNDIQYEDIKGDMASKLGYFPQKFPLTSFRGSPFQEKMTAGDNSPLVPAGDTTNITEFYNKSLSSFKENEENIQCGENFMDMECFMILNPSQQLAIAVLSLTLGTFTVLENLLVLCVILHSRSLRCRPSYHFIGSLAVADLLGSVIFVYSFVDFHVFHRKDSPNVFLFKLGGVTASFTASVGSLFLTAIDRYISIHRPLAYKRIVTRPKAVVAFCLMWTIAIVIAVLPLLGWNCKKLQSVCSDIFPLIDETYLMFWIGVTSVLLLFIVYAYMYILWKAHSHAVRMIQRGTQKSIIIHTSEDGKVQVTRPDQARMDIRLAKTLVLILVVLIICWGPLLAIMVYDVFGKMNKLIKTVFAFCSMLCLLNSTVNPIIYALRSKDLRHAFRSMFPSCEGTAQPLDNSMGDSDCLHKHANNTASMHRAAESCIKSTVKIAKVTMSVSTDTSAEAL
Chain of Cannabinoid receptor 2 (Mus musculus) (P47936 whole entry): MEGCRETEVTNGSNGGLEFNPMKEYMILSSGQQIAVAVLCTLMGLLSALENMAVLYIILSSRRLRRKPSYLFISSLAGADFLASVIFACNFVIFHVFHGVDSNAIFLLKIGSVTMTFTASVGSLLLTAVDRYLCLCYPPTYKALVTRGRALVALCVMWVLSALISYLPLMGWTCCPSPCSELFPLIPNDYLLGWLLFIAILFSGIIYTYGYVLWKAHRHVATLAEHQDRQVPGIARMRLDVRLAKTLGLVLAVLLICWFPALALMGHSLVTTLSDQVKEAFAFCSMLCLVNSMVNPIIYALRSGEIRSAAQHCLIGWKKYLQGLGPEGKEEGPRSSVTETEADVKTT
Chain of Cannabinoid receptor 1 (P21554 whole entry): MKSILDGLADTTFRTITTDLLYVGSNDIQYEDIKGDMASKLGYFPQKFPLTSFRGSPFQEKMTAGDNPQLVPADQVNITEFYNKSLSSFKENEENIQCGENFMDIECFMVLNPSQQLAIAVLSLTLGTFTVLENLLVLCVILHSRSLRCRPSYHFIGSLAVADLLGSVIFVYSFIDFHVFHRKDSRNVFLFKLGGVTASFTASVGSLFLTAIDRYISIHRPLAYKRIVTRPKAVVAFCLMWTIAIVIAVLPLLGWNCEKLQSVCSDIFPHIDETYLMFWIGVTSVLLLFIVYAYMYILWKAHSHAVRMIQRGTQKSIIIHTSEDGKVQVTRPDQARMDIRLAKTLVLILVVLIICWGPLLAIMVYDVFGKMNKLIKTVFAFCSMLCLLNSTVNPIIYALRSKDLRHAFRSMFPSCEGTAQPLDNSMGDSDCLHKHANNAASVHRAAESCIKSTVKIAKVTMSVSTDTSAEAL

SMILES	Activity (Mus musculus [1])	Activity [2] [%]	EC50 (Cannabinoid receptor 1) [nM]	inhibition in vivo at 10 mg/kg (Mus musculus [3]) [%]	Activity [4] [%]	Activity (Mus musculus [5])	Activity [6]	Activity [7]	Activity (Mus musculus [8])	EC50 (Cannabinoid receptor 2 [9]) [nM]	inhibition in vivo at 10 mg/kg (Mus musculus [10]) [%]	Activity [11]	Emax (Cannabinoid receptor 2 [12]) [%]	Emax (Cannabinoid receptor 2 [13]) [%]	Ratio Ki (Homo sapiens)	EC50 (Cannabinoid receptor 2 [14]) [nM]	fold change (FC) (Cannabinoid receptor 2 [15])	fold change (FC) (Cannabinoid receptor 2 [16])
Cc1c(Br)cc(C(=O)NC2CCCCCC2)c(=O)n1Cc1ccc(F)cc1	Active	484	56.1	50	24.6	Active	inactive	inactive	inactive	11.6	30	Active						
COc1ccc(-c2cc(C(=O)NC3CCCCCC3)c(=O)n(Cc3ccc(F)cc3)c2C)cc1													209	208	0.37	170	19	8
